From publication PMC4111568 (Bioorganic & medicinal chemistry, 2011)

System: CWR22rv-1 cells
Experiment: Cell death of CWR22rv-1 prostate cancer cells
Type: cell-based, human
Conditions: 25 μM, after 24 h
Summary of the method: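 CWR22Rv1 cells were seeded at 300,000 cells/well in RPMI 1640 with 10% FBS, 2.5 mM L-glutamine and penicillin-streptomycin at 37 °C, 5% CO2, then serum-starved overnight. Test compound (DMSO stock, diluted in serum-free RPMI) was applied in triplicate for 24–72 h. Cells were trypsinised, fixed in 70% ethanol, treated with RNase (5 μg/mL), stained with propidium iodide (50 μg/mL), and DNA content/cell-cycle fractions were measured by flow cytometry.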

CCCCCCCC(O)(C(N)=O)c1cccc(Cl)c1 (racemic) [(±)-1, 2-(3-chlorophenyl)-2-hydroxynonanamide]
cell death: marginal effects
